Laboratory results reported in publication PMC7066653 (ACS Omega, 2020).
Converted amounts (≈) assume the structure as drawn.

What was measured:
[1] = 9 (b3); cited from earlier work
[2] = Aqueous solubility of ATXP and ATX at 25 °C, by HPLC; format: physicochemical; details: for solubility at 1 h: 25 °C, thermodynamic from solid
Outline: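 Excess solid was added to 1 mL of ultrapure water, 0.9% NaCl (pH 7.4) or PBS (pH 7.4) and held at 25 °C. Samples were taken at 1, 24 and 48 h, filtered (0.22 μm) and quantified by HPLC (C18; 75% methanol/water with 1% TFA; 1 mL/min; 350 nm). Experiments were repeated three times and reported as mean ± SD.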

[3] = system: focal cerebral ischemia-reperfusion injury (MCAO); design: species or system Sprague-Dawley rats; details: rat, in vivo
[4] = system: focal cerebral ischemia-reperfusion injury (MCAO); assay: Neurological deficit; format: in vivo, Sprague-Dawley rats; details: edaravone 6 mg/kg iv, single dose, P = 0.4298

For COc1ccc(-c2cc(=S)ss2)cc1 [ATT, Anethol trithione], the water solubility [1] is given as 0.38 µg/mL (≈ 1.58 µM).
With Oc1ccc(-c2cc(=S)ss2)cc1 [ATX, 5-(4-hydroxyphenyl)-3H-1,2-dithiole3-thione] the solubility at 1 h ([2]; 0.9% NaCl solution, pH 7.4, saline or isotonic) was less than 0.8 µg/mL, the solubility at 1 h ([2]; PBS, pH 7.4, aqueous buffer) was less than 0.8 µg/mL and the solubility at 1 h ([2]; ultrapure water, water) was 0.8 ± 0.02 µg/mL (≈ 3.53 µM).
In the case of CC1=NN(c2ccccc2)C(=O)C1 [edaravone], the “solubility in saline, in words” value ([2]; saline (0.9%)) is reported as “freely soluble”, the “infarct volume vs vehicle” value [3] is reported as “significant reductions in infarct volume” and the “neurological deficit score, 24 h vs 0 h after reperfusion” value [4] is reported as “did not exhibit increased neurological scores”.
